This is an account of results in PMC12374733 (Journal of the American Chemical Society, 2025).

One data set relates to NIH-3T3 cells. The experiment in a line: Cell viability, colorimetric sulforhodamine B assay. It counts as cell-based, mouse.
Assay in data set [1]: as above
It counts as cell-based, mouse. Particulars: mouse, NIH-3T3 cells.

The next data set deals with SH-SY5Y cells. The data set can be described thus: Cell viability during in-cell synthesis of cinacalcet. It counts as cell-based, human. The following applies: SH-SY5Y; for IC50: Homo sapiens. A digest of the protocol:
(§1)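 SH-SY5Y cells were pretreated with aldehyde substrate (200 μM) and sodium formate hydride source (1 mM) for 3 h, then washed with fresh media. The amine partner and Cp* iridium catalyst were added together for a further 24 h. Controls lacked one or more reaction components. Viability is expressed relative to untreated cells.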

Assay in data set [2]: as above
It counts as cell-based, human. The following applies: human, SH-SY5Y cells. A digest of the protocol:
as §1

The nature of data set [3]: Lipophilicity, partition between octanol and PBS. It counts as physicochemical. The following applies: shake-flask.

Like-named read-outs stand apart in the source and are kept apart here.

In the case of `O=CCc1ccccc1` [1c, phenylacetaldehyde], the IC50 in the data set with NIH-3T3 cells (Mus musculus, NIH3T3, read-out: 50% inhibition concentration (IC50)) came to 185 µM. In addition, the viability at 3 h, 400 µM in data set [1] was found to be 38%.

For the compound `OCCc1ccccc1` [2c], the IC50 in the data set on NIH-3T3 cells (NIH-3T3 cell viability) is more than 7000 µM.

On to `C[C@@H](NCCCc1cccc(C(F)(F)F)c1)c1cccc2ccccc12` [cinacalcet, reference compound], for which the IC50 in the data set with SH-SY5Y cells was 16 µM.

On to `O=CCCc1cccc(C(F)(F)F)c1` [1p, 3-(3-(trifluoromethyl)phenyl)propanal], for which, in the data set with SH-SY5Y cells, the IC50 is 175 µM. Besides, the viability at 3 h, 200 μM in data set [2] was not below 85%.

For [Cp*Ir(picolinamidate)Cl] [Ir1], in data set [3], the “partition coefficients (Log P)” value was 1.24. For the same compound, the IC50 in the data set on NIH-3T3 cells (read-out: 50% inhibition concentration (IC50), NIH-3T3 cell viability) was 62 µM. For the same compound, in the data set with SH-SY5Y cells (1p (200 μM), HCOONa (1 mM), (R)-41 and Ir catalyst all present, 24 h), the “cell viability relative to untreated control” value is listed as 28%.

Take `CC(N)c1ccc(O)cc1` (stereo not shown) [compound 10, 4-(1-aminoethyl)phenol]: the IC50 with NIH-3T3 cells (Mus musculus, NIH3T3) was more than 8000 µM. This compound also displayed a viability at 24 h, 1 mM in data set [1] not below 84%.

Consider `NCCc1ccccc1` [3c, phenethylamine], for which the IC50 in the data set with NIH-3T3 cells (Mus musculus, NIH3T3) is more than 7000 µM.

`C[C@@H](N)c1cccc2ccccc12` [(R)-41, (R)-1-(1-naphthyl)ethylamine]: in the data set with SH-SY5Y cells, the IC50 is 1500 µM.
